Data taken from ChEMBL document CHEMBL2176968, “Identification of less lipophilic riminophenazine derivatives for the treatment of drug-resistant tuberculosis” (J Med Chem, 2012).
In brackets after ≈: the same amount, converted by molar mass.

How the values were obtained:
Vero = assay: Cytotoxicity against african green monkey Vero cells after 48 hrs by MTT assay; format: cell-based; conditions: Chlorocebus sabaeus
In short: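 Vero cells were exposed to compound. The IC50 was taken as the concentration inhibiting 50% of growth relative to an untreated control.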

[1] = system: Mycobacterium tuberculosis; assay: Antimycobacterial activity against Mycobacterium tuberculosis H37Rv ATCC 27294 after 7 days by microplate Alamar blue assay; format: functional; conditions: H37Rv ATCC 27294, 168 h
In short: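 Run in 96-well plates against M. tuberculosis H37Rv using the Alamar Blue read-out. The MIC was taken as the lowest concentration giving >90% growth inhibition.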

Mus musculus = assay: Acute toxicity in mouse assessed as survival at 500 mg/kg, po measured for 7 days; format: organism-based; set-up: dose 500 mg/kg, route oral; conditions: in vivo, 168 h
In short: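 Mice given one oral dose of 500 mg/kg, then observed for 7 days. The number of surviving mice was recorded.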

[2] = Selectivity index, ratio of IC50 for african green monkey Vero cells to MIC for Mycobacterium tuberculosis H37Rv ATCC 27294; format: functional
[3] = Cmax in BALB/c mouse at 20 mg/kg, po; format: ADME, organism-based; set-up: dose 20 mg/kg, route oral; conditions: in vivo
[4] = AUC (0 to 24 hrs) in BALB/c mouse at 20 mg/kg, po; format: ADME, organism-based; set-up: time < 24 hr, dose 20 mg/kg, route oral; conditions: plasma
[5] = Octanol-water partition coefficient, log P of the compound; format: physicochemical
[6] = Half life in BALB/c mouse at 20 mg/kg, po; format: ADME, organism-based; set-up: dose 20 mg/kg, route oral; conditions: in vivo
[7] = Aqueous solubility of the compound in 100 ml buffer solution at pH 1.0; format: physicochemical
In short: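 Solubility was measured in pH 1 buffer and reported in g/100 mL.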

[8] = Acute toxicity in mouse; format: organism-based; conditions: in vivo

| Compound | IC50 (Vero) | MIC [1] | Activity (Mus musculus) | Selectivity Index [2] | Cmax [3] | AUC(0-t) at 24 h [4] | logP [5] | half-life [6] | solubility [7] | LD50 [8] |
| --- | --- | --- | --- | --- | --- | --- | --- | --- | --- | --- |
| COc1ncccc1Nc1cc2nc3ccccc3n(-c3ccc(Br)cc3)c-2c/c1=N\C1CCOCC1 | > 64 µg/mL | 0.02 µg/mL (≈ 0.0359 µM) | Non-toxic | 3200 |  |  |  |  |  |  |
| COc1ncccc1Nc1cc2nc3ccccc3n(-c3ccc(Br)cc3)c-2c/c1=N\C1CCC(OC)CC1 (configuration not stated) | > 64 µg/mL | 0.031 µg/mL (≈ 0.053 µM) | Non-toxic | 2065 |  |  |  |  |  |  |
| COC1CCC(/N=c2\cc3n(-c4ccc(Br)cc4)c4ccccc4nc-3cc2Nc2cccnc2C)CC1 (configuration not stated) | 41.8 µg/mL (≈ 73.6 µM) | 0.015 µg/mL (≈ 0.0264 µM) | Toxic | 2788 |  |  |  |  |  |  |
| COc1ncccc1Nc1cc2nc3ccccc3n(-c3ccc(OC(F)(F)F)cc3)c-2c/c1=N\C1CCC(OC)CC1 (configuration not stated) | > 64 µg/mL | 0.016 µg/mL (≈ 0.0271 µM) | Non-toxic | 4000 | 1300 ng/mL | 24100 ng·h/mL | 4.52 | 41.2 h |  |  |
| COc1ncccc1Nc1cc2nc3ccccc3n(-c3ccc(Cl)cc3)c-2c/c1=N\C1CCOCC1 | > 64 µg/mL | 0.016 µg/mL (≈ 0.0312 µM) | Non-toxic | 4000 | 2010 ng/mL | 33100 ng·h/mL | 4.15 | 6.62 h |  |  |
| COc1ncccc1Nc1cc2nc3ccccc3n(-c3ccc(Cl)cc3)c-2c/c1=N\C1CCC(OC)CC1 (configuration not stated) | > 64 µg/mL | 0.016 µg/mL (≈ 0.0296 µM) | Non-toxic | 4000 | 3010 ng/mL | 43900 ng·h/mL | 3.74 | 7 h |  |  |
| COC1CCC(/N=c2\cc3n(-c4ccc(Cl)cc4)c4ccccc4nc-3cc2Nc2cccnc2C)CC1 (configuration not stated) | 35.1 µg/mL (≈ 67.1 µM) | 0.011 µg/mL (≈ 0.021 µM) | Toxic | 3195 |  |  |  |  |  |  |
| COC1CCC(/N=c2\cc3n(-c4ccc(Cl)cc4)c4ccccc4nc-3cc2Nc2ccc(C)nc2)CC1 (configuration not stated) | 50.9 µg/mL (≈ 97.1 µM) | 0.016 µg/mL (≈ 0.0305 µM) | Non-toxic | 3180 | 1560 ng/mL | 22100 ng·h/mL | 4.11 | 16.1 h |  |  |
| COc1ncccc1Nc1cc2nc3ccccc3n(-c3ccc(F)cc3)c-2c/c1=N\C(C)C | > 64 µg/mL | 0.03 µg/mL (≈ 0.0661 µM) | Non-toxic | 2133 | 3020 ng/mL | 52400 ng·h/mL | 4.07 | 17.5 h | 0.7 g |  |
| COc1ncccc1Nc1cc2nc3ccccc3n(-c3ccc(F)cc3)c-2c/c1=N\C1CCC(OC)CC1 (configuration not stated) | > 64 µg/mL | 0.016 µg/mL (≈ 0.0306 µM) | Non-toxic | 4000 | 3650 ng/mL | 45400 ng·h/mL | 4.82 | 7.9 h |  |  |
| Cc1ncccc1Nc1cc2nc3ccccc3n(-c3ccc(F)cc3)c-2c/c1=N\C1CCOCC1 | > 64 µg/mL | 0.026 µg/mL (≈ 0.0542 µM) | Toxic | 2462 |  |  |  |  |  |  |
| COC1CCC(/N=c2\cc3n(-c4ccc(F)cc4)c4ccccc4nc-3cc2Nc2cccnc2C)CC1 (configuration not stated) | > 64 µg/mL | 0.019 µg/mL (≈ 0.0374 µM) | Toxic | 3368 |  |  |  |  |  |  |
| COc1ncccc1Nc1cc2nc3ccccc3n(-c3ccc(C(F)(F)F)cc3)c-2c/c1=N\C(C)C | > 64 µg/mL | 0.029 µg/mL (≈ 0.0576 µM) | Non-toxic | 2207 |  |  |  |  |  |  |
| COc1ncccc1Nc1cc2nc3ccccc3n(-c3ccc(C(F)(F)F)cc3)c-2c/c1=N\C1CCOCC1 | > 64 µg/mL | 0.016 µg/mL (≈ 0.0293 µM) | Non-toxic | 4000 |  |  |  |  |  |  |
| COc1ncccc1Nc1cc2nc3ccccc3n(-c3ccc(C(F)(F)F)cc3)c-2c/c1=N\C1CCC(OC)CC1 (configuration not stated) | > 64 µg/mL | 0.016 µg/mL (≈ 0.0279 µM) | Non-toxic | 4000 |  |  |  |  |  |  |
| Cc1ncccc1Nc1cc2nc3ccccc3n(-c3ccc(C(F)(F)F)cc3)c-2c/c1=N\C1CCOCC1 | > 64 µg/mL | 0.011 µg/mL (≈ 0.0208 µM) | Toxic | 5818 |  |  |  |  |  |  |
| CC(C)/N=c1\cc2n(-c3ccc(Cl)cc3)c3ccccc3nc-2cc1Nc1cccnc1 | 8.2 µg/mL (≈ 18.6 µM) | 0.03 µg/mL (≈ 0.0682 µM) |  | 273 |  |  |  |  |  | 422 mg/kg |
| CC(C)/N=c1\cc2n(-c3ccccc3)c3ccccc3nc-2cc1Nc1cccnc1 | 3.93 µg/mL (≈ 9.69 µM) | 0.06 µg/mL (≈ 0.148 µM) |  | 66 |  |  |  |  |  |  |
| Cc1ccc(-n2c3c/c(=N\C(C)C)c(Nc4cccnc4)cc-3nc3ccccc32)cc1 | 2.71 µg/mL (≈ 6.46 µM) | 0.06 µg/mL (≈ 0.143 µM) |  | 45 |  |  |  |  |  |  |
| CSc1ccc(-n2c3c/c(=N\C(C)C)c(Nc4cccnc4)cc-3nc3ccccc32)cc1 | 1.83 µg/mL (≈ 4.05 µM) | 0.05 µg/mL (≈ 0.111 µM) |  | 37 |  |  |  |  |  |  |
| CC(C)/N=c1\cc2n(-c3ccc(F)cc3)c3ccccc3nc-2cc1Nc1cccnc1 | 6.25 µg/mL (≈ 14.8 µM) | 0.03 µg/mL (≈ 0.0708 µM) |  | 208 |  |  |  |  |  |  |
| CC(C)/N=c1\cc2n(-c3ccc(C(F)(F)F)cc3)c3ccccc3nc-2cc1Nc1cccnc1 | 19.7 µg/mL (≈ 41.5 µM) | 0.03 µg/mL (≈ 0.0634 µM) |  | 655 |  |  |  |  |  |  |
| CC(C)/N=c1\cc2n(-c3ccc(OC(F)(F)F)cc3)c3ccccc3nc-2cc1Nc1cccnc1 | 4.93 µg/mL (≈ 10.1 µM) | 0.03 µg/mL (≈ 0.0613 µM) |  | 164 |  |  |  |  |  |  |
| CC(C)/N=c1\cc2n(-c3ccc(Br)cc3)c3ccccc3nc-2cc1Nc1cccnc1 | 2.3 µg/mL (≈ 4.75 µM) | 0.02 µg/mL (≈ 0.0413 µM) |  | 115 |  |  |  |  |  |  |
| CC(C)/N=c1\cc2n(-c3ccc(Cl)cc3)c3ccccc3nc-2cc1Nc1ccc(Cl)cc1 [CLOFAZIMINE] | 68.6 µg/mL (≈ 145 µM) | 0.12 µg/mL (≈ 0.253 µM) |  | 572 | 380 ng/mL | 6960 ng·h/mL | 5.34 | 29.7 h |  | > 3000 mg/kg |
